In ChEMBL document CHEMBL1131060, “Salicylhydrazine-containing inhibitors of HIV-1 integrase: implication for a selective chelation in the integrase active site” (J Med Chem, 1998):

Columns and labels:
CCRF-CEM [1] = experiment: Tested for HIV-1 replication in CEM cells.; type: functional, cell-based; settings: Homo sapiens
In short: (§1)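 CEM T4 lymphocytes, exponentially growing, 5000 cells/well, infected with thawed HIV-1 stock at m.o.i. ~0.1. Compounds dissolved in DMSO, diluted 1:100 in medium, final 1:200. Uninfected drug-treated cells served as toxicity control. Incubation 6 days at 37 °C, 5% CO2. Viability read by XTT formazan absorbance, with microscopic confirmation of protection.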

[2] = molecular target: T1, Human immunodeficiency virus type 1 integrase (Human immunodeficiency virus 1, UniProt Q7ZJM1); experiment: Inhibitory concentration as 50% inhibition of HIV-1 integrase enzyme at strand transfer stage of DNA integration.
[3] = molecular target: T1, Human immunodeficiency virus type 1 integrase; experiment: Inhibition of HIV-1 integrase enzyme at 3`- processing stage of DNA integration
CCRF-CEM [4] = experiment: Effective concentration was evaluated on HIV-1 infected CEM cells.; type: functional, cell-based; settings: Homo sapiens; in short: as §1
[5] = molecular target: T1, Human immunodeficiency virus type 1 integrase; experiment: Inhibitory concentration was evaluated as 50% inhibition of HIV-1 integrase enzyme at 3`- processing stage of DNA integration in experiment II
[6] = molecular target: T1, Human immunodeficiency virus type 1 integrase; experiment: Inhibitory concentration was evaluated as 50% inhibition of HIV-1 integrase enzyme at strand transfer stage of DNA integration in experiment I
In short: (§2)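 Purified recombinant HIV-1 integrase (200 nM final) preincubated with inhibitor for 30 min at 30 °C in MOPS/HEPES pH 7.2–7.5 buffer containing 7.5 mM MnCl2 and 10% DMSO. 20 nM 5'-32P-labeled 21-mer duplex oligonucleotide (AE117/AE118) added, then 1 h more. Strand transfer products resolved on denaturing 20% polyacrylamide/urea gels and quantified by phosphorimaging. % inhibition plotted against drug concentration to read IC50.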

CCRF-CEM [7] = experiment: Effective concentration was evaluated on HIV-1 infected CEM cells. (NR-not reached due to cytotoxicity.); type: functional, cell-based; in short: as §1
[8] = molecular target: T1, Human immunodeficiency virus type 1 integrase; experiment: Inhibitory concentration was evaluated as 50% inhibition of HIV-1 integrase enzyme at 3`- processing stage of DNA integration in experiment I
[9] = molecular target: T1, Human immunodeficiency virus type 1 integrase; experiment: Inhibitory concentration was evaluated as 50% inhibition of HIV-1 integrase enzyme at strand transfer stage of DNA integration in experiment II; in short: as §2
CCRF-CEM [10] = experiment: Effective concentration was evaluated on HIV-1 infected CEM cells; type: functional, cell-based; settings: Homo sapiens; in short: as §1
CCRF-CEM [11] = experiment: Effective concentration was evaluated on HIV-1 infected CEM cells.(NR-not reached due to cytotoxicity.); type: functional, cell-based, Homo sapiens; in short: as §1

T1 sequence (Q7ZJM1 whole entry): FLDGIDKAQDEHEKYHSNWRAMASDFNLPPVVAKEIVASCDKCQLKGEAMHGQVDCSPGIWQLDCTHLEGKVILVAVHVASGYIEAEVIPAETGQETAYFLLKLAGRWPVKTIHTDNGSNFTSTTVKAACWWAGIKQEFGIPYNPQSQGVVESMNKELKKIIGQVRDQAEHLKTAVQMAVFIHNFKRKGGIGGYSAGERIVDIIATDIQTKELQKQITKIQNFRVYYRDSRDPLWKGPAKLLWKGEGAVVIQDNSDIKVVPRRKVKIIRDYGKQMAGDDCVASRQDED

IC50 (CCRF-CEM [1]) [µM]	IC50 [2] [µM]	IC50 [3] [µM]	Compound	EC50 (CCRF-CEM [7])	also measured
> 15	> 293	> 293	CC1=NN(C(=O)c2ccc(Cl)cc2)C(=O)/C1=C/c1ccc(O)cc1		EC50 (CCRF-CEM [4]): > 15 µM
> 10			O=C(NN1C(=O)C(Cl)C1c1ccc([N+](=O)[O-])cc1)c1ccccc1O (stereo not drawn)	Not reached	IC50 [5]: 168 µM; IC50 [6]: 155 µM; IC50 [8]: 192 µM; IC50 [9]: 83 µM
0.053	0.6	0.9	COc1ccc(/C=C2/C(=O)N(C(=O)c3ccccc3O)N=C2C)cc1	Not reached	
	> 100	> 100	O=C(O)c1ccccc1C(=O)NNC(=O)c1ccccc1C(=O)O		
	> 100	> 100	COc1cc(C(=O)NNC(=O)c2ccc(Cl)cc2)cc(OC)c1OC		
	> 100	> 100	O=C(NNC(=O)c1ccc(Br)cc1)c1ccc(Br)cc1		
	> 100	> 100	O=C(NNC(=O)c1cccc2ccccc12)c1ccccc1F		
8.2	264	300	O=C(NN1C(=O)C(Cl)C1c1ccccc1O)c1ccccc1O (stereo not drawn)	Not reached	
	> 100	> 100	O=C(NNC(=O)c1cccc2ccccc12)c1ccccc1Br		
	> 100	> 100	O=C(NNC(=O)c1cccc2ccccc12)c1ccc(Cl)c(Cl)c1		
> 14.8	94		O=C(NN1C(=O)C(Cl)C1c1ccccc1Cl)c1ccccc1O (stereo not drawn)	Not reached	IC50 [5]: 248 µM; IC50 [8]: 241 µM
	> 100	> 100	O=C(NNC(=O)c1ccc2ccccc2c1)c1ccc(Cl)c(Cl)c1		
	> 100	> 100	O=C(NNC(=O)c1ccccc1F)c1ccc2ccccc2c1		
0.059	0.9	0.6	CC1=NN(C(=O)c2ccccc2O)C(=O)/C1=C/c1ccc(O)cc1	Not reached	
4.4	73.7		COc1cc(C2C(Cl)C(=O)N2NC(=O)c2ccccc2O)cc(OC)c1OC (stereo not drawn)	Not reached	IC50 [5]: 75.7 µM; IC50 [8]: 68.8 µM
> 15			O=C(NN1C(=O)C(Cl)C1c1cccc(O)c1)c1ccccc1O (stereo not drawn)	Not reached	IC50 [5]: 225 µM; IC50 [6]: 236 µM; IC50 [8]: 180 µM; IC50 [9]: 99 µM
> 17	> 240	> 240	COc1cc(/C=C2/C(=O)N(C(=O)c3ccc(Cl)cc3)N=C2C)cc(OC)c1OC		EC50 (CCRF-CEM [4]): > 17 µM
0.091	0.6	0.8	CC1=NN(C(=O)c2ccccc2O)C(=O)/C1=C/c1ccc([N+](=O)[O-])cc1	Not reached	
	> 100	> 100	O=C(NNC(=O)c1ccccc1Br)c1ccccc1Br		
	> 100	> 100	O=C(NNC(=O)c1ccccc1F)c1ccccc1F		
> 20	> 270	> 270	CC1=NN(C(=O)c2ccc(Cl)cc2)C(=O)/C1=C/c1cccc([N+](=O)[O-])c1		EC50 (CCRF-CEM [10]): > 20 µM
10.3	285	> 300	O=C(NN1C(=O)C(Cl)C1c1ccc(O)cc1)c1ccccc1O (stereo not drawn)	Not reached	

IC50 (CCRF-CEM [1]) [µM]	IC50 [2] [µM]	IC50 [3] [µM]	Compound	EC50 (CCRF-CEM [7])	also measured
> 200	> 100	> 100	Nc1ccccc1C(=O)NNC(=O)c1ccccc1N		EC50 (CCRF-CEM [10]): > 200 µM
> 74	125		O=C(NN1C(=O)C(Cl)C1c1cccc(Cl)c1)c1ccccc1O (stereo not drawn)	Not reached	IC50 [5]: 202 µM; IC50 [8]: 155 µM
	> 100	> 100	COc1cc(C(=O)NNC(=O)c2ccc(Cl)c(Cl)c2)cc(OC)c1OC		
> 35	> 260	> 260	COc1ccc(/C=C2/C(=O)N(C(=O)c3ccc(Cl)cc3)N=C2C)cc1OC		EC50 (CCRF-CEM [4]): > 35 µM
> 8	> 293	> 293	CC1=NN(C(=O)c2ccc(Cl)cc2)C(=O)/C1=C/c1cccc(O)c1		EC50 (CCRF-CEM [4]): > 8 µM
	> 100	> 100	O=C(NNC(=O)c1ccc(Cl)c(Cl)c1)c1ccccc1		
> 50	106		COc1ccc(C2C(Cl)C(=O)N2NC(=O)c2ccccc2O)cc1OC (stereo not drawn)	Not reached	IC50 [5]: 109 µM; IC50 [8]: 125 µM
	222	127	O=C(NN1C(=O)C(Cl)C1c1c(O)ccc2ccccc12)c1ccccc1O (stereo not drawn)		
0.24	2	2	COc1cc(/C=C2/C(=O)N(C(=O)c3ccccc3O)N=C2C)cc(OC)c1OC	Not reached	
0.6	2	2.7	CC1=NN(C(=O)c2ccccc2O)C(=O)/C1=C/c1ccco1	Not reached	
	> 100	> 100	O=C(NNC(=O)c1ccc(Cl)cc1Cl)c1ccc2ccccc2c1		
	> 100	> 100	CCOc1ccccc1C(=O)NNC(=O)c1ccccc1OCC		
> 21	> 293	> 293	CC1=NN(C(=O)c2ccc(Cl)cc2)C(=O)/C1=C/c1ccccc1O		EC50 (CCRF-CEM [4]): > 21 µM
> 10	> 280	> 280	CC1=NN(C(=O)c2ccc(Cl)cc2)C(=O)/C1=C/c1ccc(Cl)cc1		EC50 (CCRF-CEM [4]): > 10 µM
> 27.5	262	> 275	COc1cc(C2C(Cl)C(=O)N2NC(=O)c2ccccc2O)ccc1O (stereo not drawn)	Not reached	
	0.6	0.8	COc1cc(/C=C2/C(=O)N(C(=O)c3ccccc3O)N=C2C)ccc1O	Not reached	
0.1			O=C(NNC(=O)c1ccccc1O)c1ccccc1O		EC50 (CCRF-CEM [11]): Not reached
	7.4	0.9	CC1=NN(C(=O)c2ccccc2O)C(=O)/C1=C/c1cccc(O)c1	Not reached	
> 144	167	288	COc1ccc(C2C(Cl)C(=O)N2NC(=O)c2ccccc2O)cc1 (stereo not drawn)		
	> 100	> 100	O=C(NNC(=O)c1ccc(Cl)c(Cl)c1)c1ccc(Cl)c(Cl)c1		
0.098	2.6	1.4	CC1=NN(C(=O)c2ccccc2O)C(=O)/C1=C/c1cccc([N+](=O)[O-])c1	Not reached	

Compound	IC50 (CCRF-CEM [1]) [µM]	IC50 [2] [µM]	IC50 [3] [µM]	EC50 (CCRF-CEM [7])	also measured
CC1=NN(C(=O)c2ccccc2O)C(=O)/C1=C/c1ccccc1O	0.062	2.8		Not reached	
COc1ccc(/C=C2/C(=O)N(C(=O)c3ccccc3O)N=C2C)cc1OC	0.15			Not reached	
